The source of these data is the array DNA melting data of Ke et al. (doi:10.1101/2024.01.08.574731).

Data set [1] in a line: folding enthalpy; higher = less favourable; fluorescence melt of hairpins on a sequencing array, two-state fit. As to conditions: sodium 0.088 M. An outline of the steps:
(§1)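 Folding enthalpy and melting temperature were estimated with bootstrapped two-state fits and combined across four replicates by inverse-variance weighting, with fitted temperatures raised by 9.35 °C to match UV melts. The data were Cy3 fluorescence of library hairpins, with annealed Cy3 and quencher oligos, on a sequenced MiSeq flow cell in 50 mM Na-HEPES pH 8.0, 25 mM NaCl, imaged in 2.5 °C steps up to 60 °C and normalised to pre-quench Cy3 and control constructs.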

Data set [2] can be described thus: melting temperature; fluorescence melt of hairpins on a sequencing array, two-state fit, raised by 9.35 °C to match UV melts. As to conditions: sodium 0.088 M. The method in brief: as §1

As to GCTTAGCGAAAGCAATGC ((.(.((....)).).)), the folding enthalpy in data set [1] is -11.7 kcal/mol. Moreover, the Tm in data set [2] is 31.9 °C.
Consider GCTTAGCGAAAGCACAGC (((..((....))..))), for which the folding enthalpy in data set [1] is -15.8 kcal/mol. Besides, the Tm in data set [2] worked out at 38.6 °C.
On to GCTTAGCGAAAGCCAGGC ((.(.((....)).).)), for which the folding enthalpy in data set [1] was -12.6 kcal/mol. For the same sequence, the Tm in data set [2] was found to be 34.5 °C.
In the same order, the values of GCTTAGCGAAAGCGAAGC ((((.((....)).)))) are -22.4 kcal/mol and 60.8 °C.
Turning to GCTTAGCGAAAGCGATGC ((.(.((....)).).)), in data set [1], the folding enthalpy was -18.6 kcal/mol. For the same sequence, the Tm in data set [2] was found to be 59.5 °C.
For the sequence GCTTAGCGAAAGCGCAGC (((..((....))..))), the folding enthalpy in data set [1] is -17.6 kcal/mol. Besides, the Tm in data set [2] turned out to be 46.9 °C.
Regarding GCTTAGCGAAAGCTCAGC (((.(((....))).))), the folding enthalpy in data set [1] was -33.7 kcal/mol. Besides, the Tm in data set [2] was determined as 49.1 °C.
As for GCTTAGCGAAAGCTGAGC (((.(((....))).))), in data set [1], the folding enthalpy was -45.6 kcal/mol. Moreover, in data set [2], the Tm worked out at 57.6 °C.
Consider GCTTAGCGAAAGCTGCGC ((..(((....)))..)), for which the folding enthalpy in data set [1] is -19.3 kcal/mol. For the same sequence, the Tm in data set [2] came to 54.9 °C.
In the same order, the values of GCTTAGCGAAAGCTGGGC ((..(((....)))..)) are -20.1 kcal/mol and 51.8 °C.
As for GCTTAGCGAAAGCTGTGC ((..(((....)))..)), the folding enthalpy in data set [1] is -16.4 kcal/mol. Moreover, the Tm in data set [2] worked out at 39.7 °C.
On to GCTTAGTCGAAAGACAGC (((..(((....)))))), for which the folding enthalpy in data set [1] was -17.2 kcal/mol. The Tm in data set [2] came out at 40.3 °C.
Regarding GCTTATCGAAAGATGAGC (((.(((....))).))), the folding enthalpy in data set [1] is -54.6 kcal/mol. The Tm in data set [2] is 50.6 °C.
Regarding GCTTATCGAAAGATTAGC (((.(((....))).))), the folding enthalpy in data set [1] is -35.9 kcal/mol. In data set [2], the Tm amounted to 44.8 °C.
For GCTTATGGAAACGTAAGC (((((.(....).))))), in data set [1], the folding enthalpy is -44 kcal/mol. The Tm in data set [2] is 45.1 °C.
For GCTTCAGGAAACCGAAGC (((((.(....).))))), the folding enthalpy in data set [1] is -35.9 kcal/mol. Besides, the Tm in data set [2] came out at 46.3 °C.
Turning to GCTTCCCCGAAAGGGAGC (((..(((....)))))), the folding enthalpy in data set [1] is -19.2 kcal/mol. The Tm in data set [2] was 46.6 °C.
As for GCTTCCGAAAGGAAAGC ((((((....))).))), the folding enthalpy in data set [1] is -38.7 kcal/mol. In addition, the Tm in data set [2] turned out to be 54.3 °C.
In the same order, the values of GCTTCCGAAAGGACTAGC ((((((....)))..))) are -16.2 kcal/mol and 35.7 °C.
As to GCTTCCGAAAGGAGAAGC ((((((....)))..))), in data set [1], the folding enthalpy is -25.6 kcal/mol. In addition, in data set [2], the Tm came to 45.7 °C.
The corresponding values for GCTTCCGAAAGGATCAGC ((((((....)))..))) are -21.7 kcal/mol and 34 °C.
With GCTTCCTCGAAAGAGAGC (((..(((....)))))), in data set [1], the folding enthalpy was -12.7 kcal/mol. The Tm in data set [2] was found to be 28.9 °C.
Turning to GCTTCGCGAAAGCAAAGC ((((.((....)).)))), in data set [1], the folding enthalpy was -23.8 kcal/mol. In data set [2], the Tm is 57.3 °C.
Consider GCTTCGCGAAAGCCACGC ((.(.((....)).).)), for which the folding enthalpy in data set [1] was -8.03 kcal/mol. Besides, in data set [2], the Tm came out at 27.8 °C.
As for GCTTCGCGAAAGCCTAGC (((..((....))..))), in data set [1], the folding enthalpy was -14.7 kcal/mol. For the same sequence, the Tm in data set [2] worked out at 37.4 °C.
Turning to GCTTCGCGAAAGCGAGC (((.(((....)))))), the folding enthalpy in data set [1] was -15.6 kcal/mol. In addition, the Tm in data set [2] was determined as 61.4 °C.
In the case of GCTTCGCGAAAGCGCTGC ((..(((....)))..)), the folding enthalpy in data set [1] is -22.9 kcal/mol. Besides, the Tm in data set [2] amounted to 41.4 °C.
Consider GCTTCGCGAAAGCGGTGC ((..(((....)))..)), for which the folding enthalpy in data set [1] is -14.6 kcal/mol. In addition, the Tm in data set [2] was 49.3 °C.
In the case of GCTTCGCGAAAGCGTGGC ((..(((....)))..)), the folding enthalpy in data set [1] was -17.4 kcal/mol. For the same sequence, the Tm in data set [2] was 53.3 °C.
With GCTTCGCGAAAGCTAGGC ((.(.((....)).).)), in data set [1], the folding enthalpy is -17.3 kcal/mol. For the same sequence, the Tm in data set [2] was determined as 35.2 °C.
For GCTTCGGGAAACCGGAGC (((.(((....))).))), the folding enthalpy in data set [1] is -41.5 kcal/mol. Besides, in data set [2], the Tm was determined as 56.5 °C.
GCTTCTCGAAAGAGGAGC (((.(((....))).))): the folding enthalpy in data set [1] was -36.1 kcal/mol. The Tm in data set [2] worked out at 56.1 °C.
The corresponding values for GCTTCTCGAAAGAGTAGC (((.(((....))).))) are -31.1 kcal/mol and 47.9 °C.
On to GCTTCTGGAAACAAAAGC ((((.((....)).)))), for which the folding enthalpy in data set [1] is -13.1 kcal/mol. In addition, in data set [2], the Tm is 28.8 °C.
In the case of GCTTCTTCGAAAGAAAGC (((..(((....)))))), the folding enthalpy in data set [1] was -16 kcal/mol. Also, the Tm in data set [2] came to 30.3 °C.
Consider GCTTGAGGAAACTCGAGC (((.(((....))).))), for which the folding enthalpy in data set [1] is -41.5 kcal/mol. Besides, the Tm in data set [2] is 51.5 °C.
GCTTGATCGAAAGATAGC (((..(((....)))))): the folding enthalpy in data set [1] was -17.7 kcal/mol. Moreover, the Tm in data set [2] is 29.4 °C.
For GCTTGCCGAAAGGCCAGC (((.(((....))).))), the folding enthalpy in data set [1] is -27.9 kcal/mol. Moreover, in data set [2], the Tm came out at 54.1 °C.
As for GCTTGCGAAAGCAAAGC ((((((....))).))), the folding enthalpy in data set [1] is -22.8 kcal/mol. Moreover, in data set [2], the Tm came to 61.4 °C.
In the same order, the values of GCTTGCGAAAGCAAGAGC ((((((....)))..))) are -12.3 kcal/mol and 56.3 °C.
In the same order, the values of GCTTGCGAAAGCAGGAGC ((((((....)))..))) are -14.3 kcal/mol and 51.4 °C.
In the case of GCTTGGCGAAAGCAAAGC ((((.((....)).)))), the folding enthalpy in data set [1] is -36.5 kcal/mol. The Tm in data set [2] is 63.7 °C.
As for GCTTGGCGAAAGCCACGC ((.((((....)))).)), the folding enthalpy in data set [1] is -19 kcal/mol. For the same sequence, the Tm in data set [2] stood at 58.5 °C.
In the case of GCTTGGCGAAAGCGTAGC (((..((....))..))), the folding enthalpy in data set [1] is -16.2 kcal/mol. For the same sequence, the Tm in data set [2] turned out to be 39.6 °C.
GCTTGGGCGAAAGCCAGC (((..(((....)))))): the folding enthalpy in data set [1] was -12.9 kcal/mol. Moreover, the Tm in data set [2] turned out to be 48.6 °C.
With GCTTGGGGAAACCTAAGC ((((.((....)).)))), the folding enthalpy in data set [1] is -32.1 kcal/mol. Further, the Tm in data set [2] is 47.8 °C.
On to GCTTGTCGAAAGACGAGC (((.(((....))).))), for which, in data set [1], the folding enthalpy was -36.9 kcal/mol. Besides, the Tm in data set [2] worked out at 61.3 °C.
As to GCTTGTGCGAAAGCAAGC (((..(((....)))))), in data set [1], the folding enthalpy is -22.9 kcal/mol. In data set [2], the Tm came to 46.5 °C.
Take GCTTGTGGAAACATAGGC ((.(.((....)).).)): in data set [1], the folding enthalpy is -14.7 kcal/mol. In data set [2], the Tm was found to be 32 °C.
As for GCTTTACCGAAAGGTAGC (((..(((....)))))), the folding enthalpy in data set [1] was -13 kcal/mol. Moreover, the Tm in data set [2] came to 37.7 °C.
In the case of GCTTTACGAAAGTAGAGC (((.(((....))).))), in data set [1], the folding enthalpy is -38.9 kcal/mol. The Tm in data set [2] stood at 49.4 °C.
For the sequence GCTTTCCGAAAGGATAGC (((.(((....))).))), in data set [1], the folding enthalpy was -35.9 kcal/mol. Further, the Tm in data set [2] was determined as 51.5 °C.
In the same order, the values of GCTTTCGAAAGAACAGC ((((((....))).))) are -23.7 kcal/mol and 36.8 °C.
Regarding GCTTTCGGAAACAAAAGC (((((.(....).))))), the folding enthalpy in data set [1] is -23.9 kcal/mol. In addition, the Tm in data set [2] came out at 35.5 °C.
